Source: ChEMBL document CHEMBL1133857, “Beta 3 agonists. Part 1: evolution from inception to BMS-194449” (Bioorg Med Chem Lett, 2001)

Key:
[1] = biological target: T1, Beta-3 adrenergic receptor (Homo sapiens, UniProt P13945); experiment: Human beta-3 adrenergic receptor agonist activity by measurement of cAMP accumulation levels in CHO membranes expressing human beta-3 receptor.; format: functional, cell membranes
Method in brief: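 β3 intrinsic activity (% activation) measured in membranes from CHO cells transfected with human β3 adrenergic receptor.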
Target sequence in this assay (P13945 whole entry, looked up): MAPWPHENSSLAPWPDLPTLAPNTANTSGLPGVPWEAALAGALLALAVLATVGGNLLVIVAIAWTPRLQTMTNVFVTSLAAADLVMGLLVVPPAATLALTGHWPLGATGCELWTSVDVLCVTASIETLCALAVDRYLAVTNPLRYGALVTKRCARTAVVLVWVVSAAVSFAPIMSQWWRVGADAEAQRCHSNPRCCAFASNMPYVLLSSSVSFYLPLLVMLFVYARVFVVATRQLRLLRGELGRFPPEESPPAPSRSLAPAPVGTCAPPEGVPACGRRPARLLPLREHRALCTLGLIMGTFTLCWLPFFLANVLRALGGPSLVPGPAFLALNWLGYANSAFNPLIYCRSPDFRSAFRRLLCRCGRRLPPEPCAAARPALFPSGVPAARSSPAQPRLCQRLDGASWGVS

[2] = biological target: T1, Beta-3 adrenergic receptor; experiment: Binding affinity against CHO cells transfected with human beta-3 adrenergic receptor in the presence of [125I]iodocyanopindolol; format: cell-based
Method in brief: (§1)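 Ki at human β1, β2 and β3 adrenergic receptors measured by binding to membranes prepared from CHO cells transfected with each human receptor. Selectivity is expressed as the ratio of β1 or β2 Ki to β3 Ki.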
Target sequence in this assay (P13945 whole entry): as the sequence (P13945 whole entry, looked up) above

[3] = biological target: Adrenergic receptor beta; ADRB1 & ADRB3 (Homo sapiens) (UniProt P08588+P13945); experiment: Selectivity measured as the ratio of Ki of Beta-1 Adrenergic receptor to the Ki of Beta-3 Adrenergic receptor; format: protein assay; method in brief: as §1
[4] = biological target: Beta-2 adrenergic receptor and beta-3 adrenergic receptor (Homo sapiens) (UniProt P07550+P13945); experiment: Selectivity as the ratio of Ki of beta-2 adrenergic receptor to the Ki of beta-3 adrenergic receptor.; format: protein assay; method in brief: as §1
[5] = organism: Cavia porcellus; experiment: (§2) Intrinsic activity as the acceleration in contraction of spontaneously beating guinea pig atria relative to that induced by isoproterenol; format: functional
[6] = biological target: Beta-1 adrenergic receptor (Cavia porcellus) (UniProt B0FL73); experiment: as §2; format: functional
[7] = Response of African green monkeys to lipolysis upon iv injection of compound; format: functional; details: Cercopithecidae
Method in brief: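 Agonist given iv to ketamine-anesthetized African green monkeys. Lipolysis is read as the rise in non-esterified fatty acids, and the ED50 is given in mg/kg. β3 mediation is checked by co-administration with propranolol 0.1 mg/kg.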

[8] = Response of African green monkeys to iv injection measured as beta-1 margin before onset of tachycardia; format: functional, Cercopithecidae
Method in brief: (§3)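 Agonist given iv to ketamine-anesthetized African green monkeys. A β1 event is the onset of tachycardia, and a β2 event is a decrease in serum K+. Margin = dose producing statistically significant onset of the β1 or β2 event ÷ ED50 for lipolysis.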

[9] = Response of African green monkeys to iv injection measured as beta-2 margin before decrease of serum K; format: functional, Cercopithecidae; method in brief: as §3

Chain of Adrenergic receptor beta; ADRB1 & ADRB3 (Homo sapiens) (P08588 whole entry, looked up): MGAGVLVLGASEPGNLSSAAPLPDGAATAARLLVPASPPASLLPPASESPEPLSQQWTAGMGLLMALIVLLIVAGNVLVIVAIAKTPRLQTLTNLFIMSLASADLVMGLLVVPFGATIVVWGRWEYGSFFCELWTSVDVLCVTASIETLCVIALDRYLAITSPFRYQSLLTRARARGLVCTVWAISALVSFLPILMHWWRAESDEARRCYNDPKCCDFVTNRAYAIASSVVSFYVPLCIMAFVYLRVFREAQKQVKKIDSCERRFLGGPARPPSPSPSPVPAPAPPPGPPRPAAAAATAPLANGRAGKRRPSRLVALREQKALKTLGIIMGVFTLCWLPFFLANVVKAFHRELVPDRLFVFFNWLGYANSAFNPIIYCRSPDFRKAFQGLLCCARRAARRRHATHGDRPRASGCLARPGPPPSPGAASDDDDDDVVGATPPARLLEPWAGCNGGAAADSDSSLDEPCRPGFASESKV
Chain of Adrenergic receptor beta; ADRB1 & ADRB3 (Homo sapiens) (P13945 whole entry, looked up): as the sequence (P13945 whole entry, looked up) above
Chain of Beta-1 adrenergic receptor (Cavia porcellus) (B0FL73 1-467): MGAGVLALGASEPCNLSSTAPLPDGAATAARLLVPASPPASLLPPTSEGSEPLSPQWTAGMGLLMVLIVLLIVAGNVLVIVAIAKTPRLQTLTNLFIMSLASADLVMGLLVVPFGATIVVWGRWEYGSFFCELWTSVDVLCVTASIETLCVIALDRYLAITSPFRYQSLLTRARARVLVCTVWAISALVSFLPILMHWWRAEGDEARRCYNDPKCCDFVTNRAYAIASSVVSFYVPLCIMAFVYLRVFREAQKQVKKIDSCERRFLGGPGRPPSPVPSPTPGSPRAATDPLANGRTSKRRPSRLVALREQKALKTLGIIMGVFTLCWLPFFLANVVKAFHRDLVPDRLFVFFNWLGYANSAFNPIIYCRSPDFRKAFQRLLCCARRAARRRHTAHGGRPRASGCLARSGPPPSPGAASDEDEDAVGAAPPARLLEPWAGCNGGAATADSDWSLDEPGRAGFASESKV

SMILES | Intrinsic activity [1] [%] | Ki [2] [nM] | Selectivity [3] | Selectivity [4] | Intrinsic activity [5] [%] | Intrinsic activity [6] [%] | ED50 [7] [mg/kg] | Ratio of dose [8] | Ratio of dose [9]
COCc1ccc(C(NC[C@H](O)c2ccc(O)c(NS(C)(=O)=O)c2)c2ccc(COC)cc2)cc1 | 78 | 980 | 46 | 13 | – | – | – | – | –
COc1ccc(C(C)(NC[C@H](O)c2ccc(O)c(NS(C)(=O)=O)c2)c2ccc(OC)cc2)cc1 | 79 | 20 | 3 | 8 | 79 | – | – | – | –
CS(=O)(=O)Nc1cc([C@@H](O)CNC(c2ccccc2)c2ccccc2)ccc1O | 44 | 5800 | 5 | 5 | – | – | – | – | –
CS(=O)(=O)Nc1cc(C(O)CNC23CC4CC(CC(C4)C2)C3)ccc1O (stereo unspecified) | 110 | 11000 | 15 | 0.04 | – | – | – | – | –
COc1ccc(CNCC(O)c2ccc(O)c(NS(C)(=O)=O)c2)cc1 (stereo unspecified) | 95 | 1550 | 22 | 2 | – | – | – | – | –
COC(=O)COc1ccc(CCNCC(O)c2ccc(O)c(NS(C)(=O)=O)c2)cc1 (stereo unspecified) | 79 | 3300 | 0.7 | 0.01 | – | – | – | – | –
COc1ccc(C(Cc2ccccc2)NCC(O)c2ccc(O)c(NS(C)(=O)=O)c2)cc1OC (stereo unspecified) | 105 | 33 | 69 | 8 | – | – | – | – | –
CS(=O)(=O)Nc1cc(C(O)CNC(Cc2ccccc2)C2CCCCC2)ccc1O (stereo unspecified) | 80 | 4300 | 7 | 0.7 | – | – | – | – | –
COc1ccc(CCNCC(O)c2ccc(O)c(NS(C)(=O)=O)c2)cc1OC (stereo unspecified) | 110 | 550 | 4 | 1 | – | – | – | – | –
COc1ccc(C(Cc2ccccc2)NCC(O)c2ccc(O)c(NS(C)(=O)=O)c2)c(OC)c1 (stereo unspecified) | 102 | 70 | 37 | 3 | – | – | – | – | –
CCCCCC(Cc1ccccc1)NCC(O)c1ccc(O)c(NS(C)(=O)=O)c1 (stereo unspecified) | 77 | 320 | 8 | 0.5 | – | – | – | – | –
CNC(=O)CCCCC(Cc1ccccc1)NCC(O)c1ccc(O)c(NS(C)(=O)=O)c1 (stereo unspecified) | 104 | 1600 | 7 | 0.5 | – | – | – | – | –
CS(=O)(=O)Nc1cc(C(O)CN)ccc1O (stereo unspecified) | 93 | 17000 | 0.6 | 0.1 | – | – | – | – | –
CCC(C)(C)NCC(O)c1ccc(O)c(NS(C)(=O)=O)c1 (stereo unspecified) | 125 | 3700 | 0.3 | 0.03 | – | – | – | – | –
COc1ccc(C(NC[C@H](O)c2ccc(O)c(NS(C)(=O)=O)c2)(C(N)=O)c2ccc(OC)cc2)cc1 | 106 | 220 | 3 | 10 | – | – | – | – | –
CS(=O)(=O)Nc1cc(C(O)CNC(Cc2ccccc2)Cc2ccccc2)ccc1O (stereo unspecified) | – | 1500 | 6 | 0.3 | – | – | – | – | –
CS(=O)(=O)Nc1cc(C(O)CNC(Cc2ccccc2)c2ccc(Cl)c(Cl)c2)ccc1O (stereo unspecified) | 97 | 414 | 9 | 1 | – | – | – | – | –
CS(=O)(=O)Nc1cc([C@@H](O)CNC(c2ccc(F)cc2)c2ccc(F)cc2)ccc1O | 70 | 2800 | 3 | 2 | 48 | – | – | – | –
CN(C)C(=O)c1ccc(C(NC[C@H](O)c2ccc(O)c(NS(C)(=O)=O)c2)c2ccc(C(=O)N(C)C)cc2)cc1 | 43 | – | – | – | – | – | – | – | –
COc1ccc([C@H](Cc2ccccc2)NC[C@H](O)c2ccc(O)c(NS(C)(=O)=O)c2)cc1OC | 93 | 320 | 63 | 6 | – | – | – | – | –

SMILES | Intrinsic activity [1] [%] | Ki [2] [nM] | Selectivity [3] | Selectivity [4] | Intrinsic activity [5] [%] | Intrinsic activity [6] [%] | ED50 [7] [mg/kg] | Ratio of dose [8] | Ratio of dose [9]
CCc1ccc(C(Cc2ccccc2)NCC(O)c2ccc(O)c(NS(C)(=O)=O)c2)cc1CC (stereo unspecified) | 91 | 520 | 6 | 0.5 | – | – | – | – | –
CC(=O)Nc1ccc(C(NC[C@H](O)c2ccc(O)c(NS(C)(=O)=O)c2)c2ccc(NC(C)=O)cc2)cc1 | 96 | 300 | 17 | 3 | – | 88 | – | – | –
Cc1ccc(C(Cc2ccccc2)NCC(O)c2ccc(O)c(NS(C)(=O)=O)c2)cc1C (stereo unspecified) | 79 | 133 | 43 | 3 | – | – | – | – | –
CS(=O)(=O)Nc1cc(C(O)CNCCc2ccc(OCC(=O)O)cc2)ccc1O (stereo unspecified) | 77 | 49000 | 2 | 0.06 | – | – | – | – | –
CC(C)NCC(O)c1ccc(O)c(NS(C)(=O)=O)c1 (stereo unspecified) [SOTERENOL] | 109 | 4100 | 2 | 0.6 | – | – | – | – | –
CS(=O)(=O)Nc1cc([C@@H](O)CNC(c2ccc(OC(F)F)cc2)c2ccc(OC(F)F)cc2)ccc1O | 77 | 160 | 8 | 7 | 24 | – | 0.08 | >6 | >60
CS(=O)(=O)Nc1cc(C(O)CNC(Cc2ccccc2)c2ccccc2)ccc1O (stereo unspecified) | – | – | 15 | 3 | – | – | – | – | –
COc1cccc(C(Cc2ccccc2)NCC(O)c2ccc(O)c(NS(C)(=O)=O)c2)c1 (stereo unspecified) | 99 | 230 | 16 | 2 | – | – | – | – | –
COc1ccc([C@@H](Cc2ccccc2)NC[C@H](O)c2ccc(O)c(NS(C)(=O)=O)c2)cc1OC | 112 | 11 | 63 | 6 | – | – | 0.03 | <3 | 3
COc1ccc(C(Cc2ccccc2)NCC(O)c2ccc(O)c(NS(C)(=O)=O)c2)cc1 (stereo unspecified) | 99 | – | – | – | – | – | – | – | –
C[C@H](Cc1ccc(OCC(=O)O)cc1)NC[C@H](O)c1cccc(Cl)c1 | 67 | – | – | – | – | – | – | – | –
COc1ccc(CCNCC(O)c2ccc(O)c(NS(C)(=O)=O)c2)cc1 (stereo unspecified) | 93 | 480 | 4 | 0.3 | – | – | – | – | –
COC(=O)CCCCC(Cc1ccccc1)NCC(O)c1ccc(O)c(NS(C)(=O)=O)c1 (stereo unspecified) | 89 | 570 | 26 | 5 | – | – | – | – | –
CS(=O)(=O)Nc1cc(C(O)CNCCc2ccccc2)ccc1O (stereo unspecified) | 91 | 1100 | 2 | 0.07 | – | – | – | – | –
CC(NC[C@H](O)c1ccc(O)c(NS(C)(=O)=O)c1)(c1ccc(OC(F)F)cc1)c1ccc(OC(F)F)cc1 | 94 | 81 | 2 | 2 | – | – | – | – | –
COc1ccc(C(NC[C@H](O)c2ccc(O)c(NS(C)(=O)=O)c2)c2ccc(OC)cc2)cc1 | 100 | – | – | – | 85 | – | – | – | –
CS(=O)(=O)Nc1cc(C(O)CNCc2ccccc2)ccc1O (stereo unspecified) | – | 12700 | 2 | 0.25 | – | – | – | – | –
CS(=O)(=O)Nc1cc(C(O)CNC(CCCCCO)Cc2ccccc2)ccc1O (stereo unspecified) | 72 | 480 | 10 | 0.5 | – | – | – | – | –
CS(=O)(=O)Nc1cc(C(O)CNC(CCCCC(=O)O)Cc2ccccc2)ccc1O (stereo unspecified) | 57 | 87000 | 1 | 0.3 | – | – | – | – | –
